Measured values taken from ChEMBL document CHEMBL3875165, “Novel broad-spectrum and long-acting parenteral cephalosporins having an acyl cyanamide moiety at the C-3 terminal: Synthesis and structure-activity relationships” (Eur J Med Chem, 2016).

How the values were obtained:
Escherichia coli = assay: Antibacterial activity against Escherichia coli NIHJ JC-2 after 20 hrs by agar dilution method; format: functional; conditions: NIHJ JC-2, 20 h
In short: (§1)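 Agar dilution MIC on Sensitivity Disk Agar-N with 2-fold serial drug dilutions. Overnight Mueller Hinton broth cultures were diluted to about 10^6 CFU/mL, and 1 µL spots were applied. Plates were incubated 20 h at 37 °C before scoring.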

[1] = AUC (0 to infinity) in monkey at 20 mg/kg, iv administered as bolus dose by HPLC method; format: ADME, organism-based, Macaca mulatta; parameters: dose 20 mg/kg, time infinity, route intravenous; conditions: rhesus monkey, in vivo
In short: (§2)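 Three monkeys per group received a single iv bolus of 20 mg/kg (1 mL/kg). Plasma levels were measured by HPLC. AUC0-∞, CLtot and T1/2 came from a 2-compartment fit.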

[2] = Total clearance in monkey at 20 mg/kg, iv administered as bolus dose by HPLC method; format: ADME, organism-based, Macaca mulatta; conditions: rhesus monkey, in vivo; in short: as §2
[3] = AUC (0 to infinity) in mouse at 20 mg/kg, iv administered as bolus dose by band-culture bioassay; conditions: in vivo
[4] = Protein binding in cynomolgus monkey plasma after 30 mins by ultra-filtration method; format: ADME, cell-free, Macaca fascicularis; conditions: read-out: PPB (converted)
In short: (§3)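 Mouse or monkey plasma was adjusted to pH 7 with CO2 and spiked with compound to a final 10 µg/ml. It was incubated 30 min at 37 °C, then ultrafiltered by centrifugation at 3200 rpm for 30 min at 25 °C. Free drug in the filtrate was measured by bioassay to give the bound fraction.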

[5] = Half life in monkey at 20 mg/kg, iv administered as bolus dose by HPLC method; format: ADME, organism-based, Macaca mulatta; conditions: rhesus monkey, in vivo; in short: as §2
Haemophilus influenzae [6] = assay: Antibacterial activity against beta-lactamase non-producing penicillin-resistant Haemophilus influenzae SR24106 after 20 hrs by agar dilution method; format: functional; conditions: SR24106, 20 h
In short: (§4)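 Agar dilution on Sensitivity Disk Agar-N. Overnight Mueller Hinton broth cultures were diluted to about 10^6 CFU/mL, and 1 µL spots were placed on agar plates holding 2-fold serial dilutions of antibiotic. Plates were incubated 20 h at 37 °C and then MICs were scored.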

Moraxella catarrhalis = assay: Antibacterial activity against Moraxella catarrhalis SR24290 after 20 hrs by agar dilution method; format: functional; conditions: SR24290, 20 h; in short: as §1
[7] = Half life in mouse at 20 mg/kg, iv administered as bolus dose by band-culture bioassay; conditions: in vivo
Streptococcus pneumoniae [8] = assay: Antibacterial activity against penicillin-resistant Streptococcus pneumoniae SR16750 after 20 hrs by agar dilution method; format: functional; conditions: SR16750, 20 h; in short: as §4
[9] = Total clearance in mouse at 20 mg/kg, iv administered as bolus dose by band-culture bioassay; conditions: in vivo
Haemophilus influenzae [10] = assay: Antibacterial activity against beta-lactamase non-producing penicillin-resistant Haemophilus influenzae SR11435 after 20 hrs by agar dilution method; format: functional; conditions: SR11435, 20 h; in short: as §4
[11] = Protein binding in ICR mouse plasma after 30 mins by ultra-filtration method; format: ADME, cell-free; conditions: read-out: PPB (converted); in short: as §3
Staphylococcus aureus = assay: Antibacterial activity against Staphylococcus aureus SMITH after 20 hrs by agar dilution method; format: functional; in short: as §1
Streptococcus pneumoniae [12] = assay: Antibacterial activity against penicillin-resistant Streptococcus pneumoniae SR16675 after 20 hrs by agar dilution method; format: functional; conditions: SR16675, 20 h; in short: as §4

| Compound | MIC (Escherichia coli) | AUC [1] | clearance [2] | AUC(0-inf) [3] | fraction unbound at 0.5 h [4] | half-life [5] | MIC (Haemophilus influenzae [6]) | MIC (Moraxella catarrhalis) | half-life [7] | MIC (Streptococcus pneumoniae [8]) | clearance [9] | MIC (Haemophilus influenzae [10]) | fraction unbound at 0.5 h [11] | MIC (Staphylococcus aureus) | MIC (Streptococcus pneumoniae [12]) |
| --- | --- | --- | --- | --- | --- | --- | --- | --- | --- | --- | --- | --- | --- | --- | --- |
| CCO/N=C(\C(=O)N[C@@H]1C(=O)N2C(C(=O)[O-])=C(/C=C/C[n+]3ccc(-c4cc(/C([O-])=N/C#N)n(C)n4)cc3)CS[C@H]12)c1csc(N)n1.[Na+] | 0.25 µg/mL | 21800 ng·h/mL | 0.81 mL/min/kg | 21300 ng·h/mL | 0.41 | 178 min | 0.25 µg/mL | 8 µg/mL | 49.2 min | 0.5 µg/mL | 13.2 mL/min/kg | 0.063 µg/mL | 0.59 | 0.5 µg/mL | 0.125 µg/mL |
| CCO/N=C(\C(=O)N[C@@H]1C(=O)N2C(C(=O)[O-])=C(/C=C/C[n+]3ccc(-c4cc(/C([O-])=N/C#N)n(C)c4)cc3)CS[C@H]12)c1csc(N)n1.[Na+] | 0.25 µg/mL | 32100 ng·h/mL |  | 26000 ng·h/mL | 0.23 | 245 min | 0.125 µg/mL | 8 µg/mL | 52.2 min | 0.5 µg/mL | 12.8 mL/min/kg | 0.063 µg/mL | 0.67 | 0.5 µg/mL | 0.25 µg/mL |
| CCO/N=C(\C(=O)N[C@@H]1C(=O)N2C(C(=O)[O-])=C(/C=C/C[n+]3ccc(-c4csc(/C([O-])=N/C#N)n4)cc3)CS[C@H]12)c1csc(N)n1.[Na+] | 0.125 µg/mL | 48000 ng·h/mL |  | 27400 ng·h/mL | 0.23 | 310 min | 0.25 µg/mL | 2 µg/mL | 44.4 min | 0.25 µg/mL | 12.2 mL/min/kg | 0.063 µg/mL | 0.69 | 0.5 µg/mL | 0.125 µg/mL |
| N#C/N=C(\[O-])c1cc(-c2cc[n+](CC3=C(C(=O)[O-])N4C(=O)[C@@H](NC(=O)/C(=N\OCCF)c5csc(N)n5)[C@H]4SC3)cc2)n[nH]1.[Na+] (stereo in doubt) | 0.25 µg/mL |  |  | 12700 ng·h/mL |  |  | 0.125 µg/mL | 1 µg/mL | 63.6 min | 0.5 µg/mL | 26.2 mL/min/kg | 0.063 µg/mL | 0.76 | 1 µg/mL | 0.25 µg/mL |
| CCO/N=C(\C(=O)N[C@@H]1C(=O)N2C(C(=O)[O-])=C(/C=C\C[n+]3ccc(-c4cc(/C([O-])=N/C#N)[nH]n4)cc3)CS[C@H]12)c1csc(N)n1.[Na+] | 0.125 µg/mL |  |  |  |  |  | 0.5 µg/mL | 1 µg/mL |  | 1 µg/mL |  | 0.25 µg/mL |  | 0.25 µg/mL | 0.5 µg/mL |
| CCCO/N=C(\C(=O)N[C@@H]1C(=O)N2C(C(=O)[O-])=C(C[n+]3ccc(-c4cc(/C([O-])=N/C#N)[nH]n4)cc3)CS[C@H]12)c1csc(N)n1.[Na+] (stereo in doubt) | 1 µg/mL |  |  | 8900 ng·h/mL |  |  | 1 µg/mL | 1 µg/mL | 58.8 min | 0.5 µg/mL | 37.4 mL/min/kg | 0.063 µg/mL | 0.63 | 0.5 µg/mL | 0.25 µg/mL |
| CCO/N=C(\C(=O)N[C@@H]1C(=O)N2C(C(=O)[O-])=C(C=CC[n+]3ccc(-c4cc(/C([O-])=N/C#N)[nH]n4)cc3)CS[C@H]12)c1csc(N)n1.[Na+] | 0.125 µg/mL |  |  | 17400 ng·h/mL |  |  | 0.25 µg/mL | 1 µg/mL | 51 min | 0.5 µg/mL | 19.1 mL/min/kg | 0.125 µg/mL | 0.76 | 0.25 µg/mL | 0.25 µg/mL |
| CO/N=C(\C(=O)N[C@@H]1C(=O)N2C(C(=O)[O-])=C(C[n+]3ccc(-c4cc(/C([O-])=N/C#N)[nH]n4)cc3)CS[C@H]12)c1csc(N)n1.[Na+] (stereo in doubt) | 0.25 µg/mL |  |  | 18100 ng·h/mL |  |  | 0.25 µg/mL | 2 µg/mL | 54.6 min | 0.5 µg/mL | 18.4 mL/min/kg | 0.063 µg/mL | 0.85 | 1 µg/mL | 0.25 µg/mL |
